How the values were obtained:
Mus musculus [1] = assay: Toxicity in mouse assessed as mortality at 5 ug/kg, ip qd for 4 days; type: organism-based; conditions: in vivo, 0.005 mg/kg, 96 h
In short: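 Mice, groups of 5, given daily intraperitoneal injection at 5 µg/kg body weight for 4 days, isopropanol vehicle group alongside. Blood collected before dosing and at 24, 48, 72 and 96 h for plasma calcium (arsenazo III absorbance). Health condition recorded daily; deaths noted. Experiment repeated two times.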

Mus musculus [2] = assay: Toxicity in mouse assessed as increase in plasma calcium level at 5 ug/kg, ip qd for 4 days measured after 24 to 96 hrs postdose; type: organism-based; conditions: in vivo, 0.005 mg/kg
In short: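 Mice (n = 5/group) were dosed ip daily at 5 µg/kg body weight for 4 days, with isopropanol as vehicle. Plasma calcium was read by arsenazo III metallochromic absorbance before injection (0 h, basal) and at 24, 48, 72 and 96 h. Data are means ± SD of five animals, and the experiment was run twice.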

Mus musculus [3] = assay: Toxicity in mouse assessed as increase in haematocrit at 5 ug/kg, ip qd for 4 days after 72 hrs of last postdose; type: organism-based; conditions: in vivo, 0.005 mg/kg
In short: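 Mice (n = 5/group) received a daily intraperitoneal injection at 5 µg/kg body weight for 4 days, with isopropanol as vehicle. Blood was drawn before dosing and at 24, 48, 72 and 96 h, and haematocrit was recorded from these samples.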

HCT-116 = assay: Cytotoxicity against human HCT116 assessed as decrease in cell count after 120 hrs; type: functional, cell-based; conditions: HCT-116, 120 h
[4] = Cytotoxicity against human HN12 assessed as decrease in cell count after 120 hrs; type: functional; conditions: HN12, 120 h
[5] = Cmax in mouse at 5 ug/kg; type: ADME, organism-based; parameters: dose 5 ug/kg; conditions: in vivo, 0.005 mg/kg
[6] = AUC (0 to 24 hrs) in mouse at 5 ug/kg; type: ADME, organism-based; parameters: dose 5 ug/kg, time < 24 hr; conditions: plasma, 0.005 mg/kg

SMILES	Activity (Mus musculus [1])	Activity (Mus musculus [2])	Activity (Mus musculus [3])	IC50 (HCT-116) [nM]	IC50 [4] [nM]	Cmax [5] [ng/mL]	AUC(0-t) at 24 h [6] [ng·h/mL]
C=C1/C(=C\C=C2/CCC[C@]3(C)[C@@H]([C@H](C)/C=C\[C@H](C)C(O)(CC)CC)CC[C@@H]23)C[C@@H](O)C[C@@H]1O	Toxic	Toxic	Toxic	0.76	5.05		
C=C1/C(=C\C=C2/CCC[C@]3(C)[C@@H]([C@H](C)CCCC(C)(C)O)CC[C@@H]23)C[C@@H](O)C[C@@H]1O [CALCITRIOL]	Toxic	Toxic	Toxic			> 10	> 40

From ChEMBL document CHEMBL2146387, “Synthesis and biological evaluation of a new vitamin D2 analogue” (Bioorg Med Chem Lett, 2012)
